The test system of data set [1] is Rattus norvegicus. Nature of the data set: Inhibition of pituitary gonadotropin activity in rat assessed as decrease of ovarian weight at 20 mg/kg, sc for 14 days. The settings on record: Pituitary gland.
The subject of data set [2] is Rattus norvegicus. Briefly: Inhibition of pituitary gonadotropin activity in rat assessed as decrease of ventral prostate weight at 100 mg/kg, po for 14 days. Type of data set: functional, organism-based. Details: dose 100 mg/kg. The conditions noted are these: Pituitary gland. An outline of the steps:
(§1)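 Mature male rats were dosed orally at 100 mg/kg in ethanol-oil vehicle for 14 days. Ventral prostate, seminal vesicle and testicular weights were then compared against controls for significance.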

Data set [3] deals with Homo sapiens. Nature of the data set: Drug metabolism in human assessed as 17-hydroxy-2alpha-(hydroxymethyl)-17apregn-4-en-20-yn-3-one level in urine at 800 mg, po after 24 hrs by TLC analysis. Type of data set: ADME, organism-based. The conditions noted are these: in vivo. The gist of the method:
(§2)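 Urine was collected from one subject given 800 mg/day orally for 7 days. Metabolites were isolated from the urine, purified in separate chromatographic systems, and identified against synthetic reference material by UV spectra in methanol and by mass spectra.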

The subject of data set [4] is Homo sapiens. Briefly: Drug metabolism in human assessed as 6beta,17-dihydroxy-2-(hydroxymethyl)-17alpha-pregna-1,4-dien-20-yn-3-one level in urine at 800 mg, po after 24 hrs by TLC analysis. Type of data set: ADME, organism-based. The conditions noted are these: in vivo. The gist of the method:
as §2

Data set [5] has as its system Homo sapiens. Nature of the data set: Drug metabolism in human assessed as 6beta,17-dihydroxy-2alpha-(hydroxymethyl)-17alpha-pregn-4-en-20-yn-3-one level in urine at 800 mg, po after 24 hrs by TLC analysis. Type of data set: ADME, organism-based. The settings on record: in vivo. An outline of the steps: as §2
The test system of data set [6] is Rattus norvegicus. Briefly: Inhibition of pituitary gonadotropin activity in rat assessed as decrease of testicular weight at 100 mg/kg, po for 14 days. Type of data set: functional, organism-based. Details: dose 100 mg/kg. The conditions noted are these: Pituitary gland. An outline of the steps:
as §1

Data set [7] can be described thus: Drug metabolism in rhesus monkey assessed as 17-hydroxy-17alpha-pregn-4-en-20-yn-3-one level in urine at 50 mg/kg, po bid after 24 hrs by TLC analysis. Type of data set: ADME, organism-based, Macaca mulatta. Details: dose 50 mg/kg, route oral. The conditions noted are these: in vivo.
Data set [8] has as its system Rattus norvegicus. Briefly: Inhibition of pituitary gonadotropin activity in rat assessed as decrease of number of vaginal estrous days at 20 mg/kg, sc for 14 days. The conditions noted are these: Pituitary gland.
The subject of data set [9] is Rattus norvegicus. Nature of the data set: Inhibition of pituitary gonadotropin activity in rat assessed as decrease of seminal vesicles weight at 100 mg/kg, po for 14 days. The class given is functional, organism-based. The settings on record: Pituitary gland. Details: dose 100 mg/kg. The gist of the method: as §1
The subject of data set [10] is Homo sapiens. Nature of the data set: Drug metabolism in human assessed as 17-hydroxy-2-(hydroxymethyl)-17alpha-pregna-1,4-dien-20-yn-3-one level in urine at 800 mg, po after 24 hrs by TLC analysis. The class given is ADME, organism-based. The conditions noted are these: in vivo. An outline of the steps:
as §2

The subject of data set [11] is Rattus norvegicus. Nature of the data set: Inhibition of pituitary gonadotropin activity in rat assessed as decrease of ovarian weight at 25 mg/kg, sc for 14 days. The conditions noted are these: Pituitary gland.
The nature of data set [12]: Drug metabolism in rhesus monkey assessed as metabolite level in urine treated with at 50 mg/kg, po bid of danazol after 24 hrs by TLC analysis. The arrangement: dose 50 mg/kg, route oral. Type of data set: ADME, organism-based, Macaca mulatta. The conditions noted are these: in vivo.
The subject of data set [13] is Rattus norvegicus. Nature of the data set: Inhibition of pituitary gonadotropin activity in rat assessed as decrease of number of vaginal estrous days at 25 mg/kg, sc for 14 days. The settings on record: Pituitary gland.
Data set [14] relates to Rattus norvegicus. Nature of the data set: Inhibition of pituitary gonadotropin activity in rat assessed as decrease of number of vaginal estrous days at 50 mg/kg, sc for 14 days. The settings on record: Pituitary gland.
Data set [15] has as its system Homo sapiens. Nature of the data set: Drug metabolism in human assessed as metabolite level treated with 800 mg, po of danazol in urine after 24 hrs by TLC analysis. The conditions noted are these: in vivo. Type of data set: ADME, organism-based. An outline of the steps:
as §2

The subject of data set [16] is Rattus norvegicus. Nature of the data set: Inhibition of pituitary gonadotropin activity in rat assessed as decrease of ovarian weight at 50 mg/kg, sc for 14 days. The settings on record: Pituitary gland.

Activity calls are given as the source filed them. No cut-off for these calls is given here.

As to `C#C[C@]1(O)CC[C@H]2[C@@H]3CCC4=Cc5oncc5C[C@]4(C)[C@H]3CC[C@@]21C` [DANAZOL], the inhibition result in data set [1], in data set [2], in data set [6], in data set [8] and in data set [9] was “Active” in each case. The Drug metabolism entry in data set [3], in [4], in data set [5], in data set [7] and in data set [10] was “metabolite_detected” in each case.
In the case of `C#C[C@]1(O)CC[C@H]2[C@@H]3CCC4=CC(=O)CC[C@]4(C)[C@H]3CC[C@@]21C` [ETHISTERONE], the inhibition result in data set [2], in data set [11], in [6], in [13] and in [9] was “inactive” in each case. The Drug metabolism entry in data set [12] was “metabolite_detected”.
For `C#C[C@]1(O)CC[C@H]2[C@@H]3C[C@@H](O)C4=CC(=O)C(CO)=C[C@]4(C)[C@H]3CC[C@@]21C`, the inhibition entry in data set [2], in data set [14], in data set [6], in data set [9] and in data set [16] was “inactive” in each case. The Drug metabolism entry in data set [15] was “metabolite_detected”.
For the molecule `C#C[C@]1(O)CC[C@H]2[C@@H]3CCC4=CC(=O)C(CO)=C[C@]4(C)[C@H]3CC[C@@]21C`, the inhibition result in [2], in [11], in data set [6], in data set [13] and in data set [9] was “inactive” each time. Moreover, in data set [15], the Drug metabolism entry is reported as “metabolite_detected”.
Regarding `C#C[C@]1(O)CC[C@H]2[C@@H]3CCC4=CC(=O)[C@H](CO)C[C@]4(C)[C@H]3CC[C@@]21C`, the inhibition result in [2], in data set [14], in data set [6], in [9] and in [16] was “inactive” in each case. Also, the Drug metabolism result in data set [15] is “metabolite_detected”.
Regarding `C#C[C@]1(O)CC[C@H]2[C@@H]3C[C@@H](O)C4=CC(=O)[C@H](CO)C[C@]4(C)[C@H]3CC[C@@]21C`, the inhibition entry in data set [2], in data set [14], in data set [6], in data set [9] and in [16] was “inactive” in each case. Also, the Drug metabolism result in data set [15] is reported as “metabolite_detected”.

The record behind these values is ChEMBL document CHEMBL3244010, “Isolation, synthesis, and biological activity of five metabolites of danazol” (J Med Chem, 1977).
